Test results published in PubChem BioAssay.
Active and inactive are the calls of the source.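 How the source made its calls, unless noted: active means potentiation averaged over duplicate wells exceeding buffer-only control mean by more than 3 SD; inactive means the rest.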

tested on: not listed separately; assay: thallium flux activation in parental CHO cells, counter-screen for KCNQ1 potentiator project (AID 493006;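 active means duplicate-averaged activation above buffer control mean plus 5 SD of those controls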); conditions: parental CHO-K1 cells, FluxOR thallium flux, at 10 µM; active compounds read high
How it was run: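 Assay system: Untransfected host CHO-K1 cells with FluxOR thallium dye | Probe or stimulus: Potassium/thallium depolarization pulse | Schedule: Overnight 37 °C plating, 90 min RT dye, 20 min compound | Detection: Kinetic thallium-flux fluorescence | Read-out: Max-minus-min fluorescence over baseline, percent of buffer-to-R-L3 span | Benchmarks: Low control buffer, high control R-L3 activator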

| Structure (SMILES) | outcome | activation |
| --- | --- | --- |
| Cc1cc(Br)ccc1OCC(=O)NNC(=O)c1cnccn1 | inactive | – |
| COCCCn1c(=S)[nH]c2sc3c(c2c1=O)CCCC3 | – | 366% (active) |
| CN(C)CC(CCCCC(CN(C)C)C(=O)c1ccccc1)C(=O)c1ccccc1 (stereo not given) | inactive | – |
| COc1cc(/C=N/NC(=O)c2ccoc2C)ccc1OCCN1CCCCC1 | inactive | – |
| Cc1ccc2nc(NC(=O)c3ccc(Br)o3)sc2c1 | inactive | – |
| O=C(Nc1nnc(C2=COCCO2)o1)c1ccc(Br)cc1 | – | 142% (active) |
| CCCOc1ccc(-c2c(=O)n(O)c3ccccc3[n+]2[O-])cc1 | – | 237% (active) |
| COn1c(SCc2ccc(C)cc2C)nc2ccccc2c1=O | inactive | – |
| CCCc1nc(SCC(=O)Nc2cc(Cl)ccc2OC)c2c(=O)n(C)c(=O)n(C)c2n1 | inactive | – |
| Cc1ccc(C(=O)COC(=O)COc2ccccc2C)cc1 | inactive | – |
| Cc1cccc(NC(=O)C(=O)NNC(=O)c2ccc(C(C)(C)C)cc2)c1 | – | 485% (active) |
| O=C(COc1ccc(Cl)cc1)NNC(=O)C(=O)NC1CCCCC1 | inactive | – |
| CCn1c(SCC(=O)NC(=O)NCc2ccco2)nc2sc(C)c(C)c2c1=O | – | 184% (active) |
| O=C(CCC(=O)N1CCOc2ccc(Cl)cc21)NCCN1CCOCC1 | inactive | – |
| Oc1c(CN2CCN(c3ccccn3)CC2)cc(Cl)c2cccnc12 | – | 148% (active) |
| CC(=O)Nc1cccc(/C(C)=N/NC(=O)c2ccc(Cl)cc2Cl)c1 | inactive | – |
| CC(C)OC(=O)c1c(NS(=O)(=O)c2ccccc2)sc2c1CCCC2 | – | 262% (active) |
| C/C(=N\NC(=O)c1cc2ccccc2cc1O)c1cc2ccccc2o1 | – | 706% (active) |
| C=CCn1c(O)c(N=NC(=S)Nc2cccc(C)c2)c2ccccc21 | – | 225% (active) |
| CCC(C(=O)OCC(=O)NC(=O)NC(C)(C)C)c1ccccc1 (stereo not given) | inactive | – |

| Structure (SMILES) | outcome | activation |
| --- | --- | --- |
| O=c1c2cccnc2n(-c2ccccc2)n1Cc1ccc(Cl)cc1 | inactive | – |
| Cc1ccc(C(=O)N/C(=C\c2ccc(-c3ccccc3[N+](=O)[O-])o2)C(=O)NCCCN2CCOCC2)cc1 | inactive | – |
| COc1ccccc1CNC(=O)COC(=O)c1nccnc1N | inactive | – |
| COc1ccc(-n2cc(-c3ccccc3)c3c(=S)nc[nH]c32)cc1 | – | 137% (active) |
| COc1cc2c(cc1OC)CN(C(=O)CNC(=O)c1ccc(OC(F)F)cc1)CC2 | inactive | – |
| O=C(CC1(O)C(=O)N(C/C=C/c2ccccc2)c2ccccc21)c1ccccn1 (stereo not given) | inactive | – |
| O=C(NC(=S)N1CCc2ccccc21)c1ccccc1 | – | 308% (active) |
| NNC(=O)c1sccc1OCc1ccc(Cl)cc1Cl | inactive | – |
| CN(C(=O)c1ccco1)c1nnc(-c2ccc(F)cc2)s1 | inactive | – |
| O=c1cc(-c2ccccc2)nc2c(-c3ccccc3)c(C(F)(F)F)[nH]n12 | – | 626% (active) |
| COc1ccccc1NS(=O)(=O)c1cc(NC(=O)c2cnccn2)ccc1N1CCOCC1 | – | 222% (active) |
| O=C(NCc1cccs1)C1CC(c2ccccc2O)=NO1 (stereo not given) | inactive | – |
| O=C(Nc1nc(=O)c2ccccc2s1)c1ccc(Cl)cc1 | – | 246% (active) |
| COc1ccc(CNC(=O)CNC(C)c2ccc(F)cc2)cc1 (stereo not given) | inactive | – |
| Cc1ccccc1NC1=NC(=S)N(c2ccccc2)C12CCCCC2 | – | 176% (active) |
| Oc1c(Cl)cc(Cl)cc1/C=N/c1nccs1 | – | 174% (active) |
| S=c1[nH]nc(-c2ccco2)n1/N=C/c1ccc(Cl)c(Cl)c1 | – | 512% (active) |
| CC(=O)Nc1c2c(nn1-c1ccc(C)cc1)CS(=O)(=O)C2 | inactive | – |
| Cc1ccc(S(=O)(=O)Nc2cc(C(F)(F)F)ccc2N2CCOCC2)c(C)c1 | inactive | – |
| CNc1ccccc1C(=O)OC(C)C(=O)Nc1ccc(Cl)cn1 (stereo not given) | inactive | – |

biological target: Potassium voltage-gated channel subfamily KQT member 1 (Homo sapiens) (UniProt P51787); assay: KCNQ1 potassium channel potentiators, confirmation, FluxOR thallium flux, CHO cells, duplicates (AID 493007); conditions: KCNQ1 cell line, FluxOR thallium flux fluorescence, at 10 µM; active compounds read high, % of reference activator effect, buffer zero;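 on outcome: cells depolarized by a potassium plus thallium sulfate stimulus after compound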
Sequence (P51787 whole entry, looked up): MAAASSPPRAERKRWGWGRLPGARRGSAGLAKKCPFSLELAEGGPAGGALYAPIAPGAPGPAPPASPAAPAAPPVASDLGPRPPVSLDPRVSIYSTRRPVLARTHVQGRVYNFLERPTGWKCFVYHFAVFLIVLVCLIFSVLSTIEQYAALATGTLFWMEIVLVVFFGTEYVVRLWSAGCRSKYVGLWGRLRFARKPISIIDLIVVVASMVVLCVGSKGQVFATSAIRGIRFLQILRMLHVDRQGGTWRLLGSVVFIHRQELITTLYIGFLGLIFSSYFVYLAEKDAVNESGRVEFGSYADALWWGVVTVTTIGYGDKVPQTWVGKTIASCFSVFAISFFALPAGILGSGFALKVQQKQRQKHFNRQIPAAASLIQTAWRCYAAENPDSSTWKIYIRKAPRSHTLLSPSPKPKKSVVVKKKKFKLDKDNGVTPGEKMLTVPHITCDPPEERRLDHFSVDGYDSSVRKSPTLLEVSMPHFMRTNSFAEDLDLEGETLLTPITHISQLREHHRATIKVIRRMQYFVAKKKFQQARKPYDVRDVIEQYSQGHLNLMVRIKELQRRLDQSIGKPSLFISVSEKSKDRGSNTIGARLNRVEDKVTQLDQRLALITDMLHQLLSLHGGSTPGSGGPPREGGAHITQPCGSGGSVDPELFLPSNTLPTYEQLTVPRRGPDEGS
How it was run: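 Material: KCNQ1-expressing CHO cell line; Incubation: FluxOR dye loading 90 min, compound exposure 20 min, room temperature; Detection: FluxOR Tl+ flux fluorescence, 10 s baseline plus 110 s recording; Read-out: percent activation between buffer and R-L3 responses; Control set: buffer-only wells as 0% and R-L3 activator as 100%; Replication: duplicate wells per compound.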

| Structure (SMILES) | outcome | potentiation |
| --- | --- | --- |
| Cc1cc(Br)ccc1OCC(=O)NNC(=O)c1cnccn1 | inactive | – |
| COCCCn1c(=S)[nH]c2sc3c(c2c1=O)CCCC3 | – | 138% (active) |
| CN(C)CC(CCCCC(CN(C)C)C(=O)c1ccccc1)C(=O)c1ccccc1 (stereo not given) | inactive | – |
| COc1cc(/C=N/NC(=O)c2ccoc2C)ccc1OCCN1CCCCC1 | – | 23.5% (active) |
| Cc1ccc2nc(NC(=O)c3ccc(Br)o3)sc2c1 | inactive | – |
| O=C(Nc1nnc(C2=COCCO2)o1)c1ccc(Br)cc1 | – | 18% (active) |
| CCCOc1ccc(-c2c(=O)n(O)c3ccccc3[n+]2[O-])cc1 | inactive | – |
| COn1c(SCc2ccc(C)cc2C)nc2ccccc2c1=O | inactive | – |
| CCCc1nc(SCC(=O)Nc2cc(Cl)ccc2OC)c2c(=O)n(C)c(=O)n(C)c2n1 | inactive | – |
| Cc1ccc(C(=O)COC(=O)COc2ccccc2C)cc1 | inactive | – |
| Cc1cccc(NC(=O)C(=O)NNC(=O)c2ccc(C(C)(C)C)cc2)c1 | – | 179% (active) |
| O=C(COc1ccc(Cl)cc1)NNC(=O)C(=O)NC1CCCCC1 | inactive | – |
| CCn1c(SCC(=O)NC(=O)NCc2ccco2)nc2sc(C)c(C)c2c1=O | – | 40.5% (active) |
| O=C(CCC(=O)N1CCOc2ccc(Cl)cc21)NCCN1CCOCC1 | inactive | – |
| Oc1c(CN2CCN(c3ccccn3)CC2)cc(Cl)c2cccnc12 | – | 35% (active) |
| CC(=O)Nc1cccc(/C(C)=N/NC(=O)c2ccc(Cl)cc2Cl)c1 | inactive | – |
| CC(C)OC(=O)c1c(NS(=O)(=O)c2ccccc2)sc2c1CCCC2 | – | 126% (active) |
| C/C(=N\NC(=O)c1cc2ccccc2cc1O)c1cc2ccccc2o1 | – | 478% (active) |
| C=CCn1c(O)c(N=NC(=S)Nc2cccc(C)c2)c2ccccc21 | – | 77% (active) |
| CCC(C(=O)OCC(=O)NC(=O)NC(C)(C)C)c1ccccc1 (stereo not given) | inactive | – |

| Structure (SMILES) | outcome | potentiation |
| --- | --- | --- |
| O=c1c2cccnc2n(-c2ccccc2)n1Cc1ccc(Cl)cc1 | inactive | – |
| Cc1ccc(C(=O)N/C(=C\c2ccc(-c3ccccc3[N+](=O)[O-])o2)C(=O)NCCCN2CCOCC2)cc1 | inactive | – |
| COc1ccccc1CNC(=O)COC(=O)c1nccnc1N | inactive | – |
| COc1ccc(-n2cc(-c3ccccc3)c3c(=S)nc[nH]c32)cc1 | – | 38% (active) |
| COc1cc2c(cc1OC)CN(C(=O)CNC(=O)c1ccc(OC(F)F)cc1)CC2 | inactive | – |
| O=C(CC1(O)C(=O)N(C/C=C/c2ccccc2)c2ccccc21)c1ccccn1 (stereo not given) | inactive | – |
| O=C(NC(=S)N1CCc2ccccc21)c1ccccc1 | – | 162% (active) |
| NNC(=O)c1sccc1OCc1ccc(Cl)cc1Cl | inactive | – |
| CN(C(=O)c1ccco1)c1nnc(-c2ccc(F)cc2)s1 | inactive | – |
| O=c1cc(-c2ccccc2)nc2c(-c3ccccc3)c(C(F)(F)F)[nH]n12 | – | 282% (active) |
| COc1ccccc1NS(=O)(=O)c1cc(NC(=O)c2cnccn2)ccc1N1CCOCC1 | – | 54% (active) |
| O=C(NCc1cccs1)C1CC(c2ccccc2O)=NO1 (stereo not given) | inactive | – |
| O=C(Nc1nc(=O)c2ccccc2s1)c1ccc(Cl)cc1 | – | 85.5% (active) |
| COc1ccc(CNC(=O)CNC(C)c2ccc(F)cc2)cc1 (stereo not given) | inactive | – |
| Cc1ccccc1NC1=NC(=S)N(c2ccccc2)C12CCCCC2 | – | 26% (active) |
| Oc1c(Cl)cc(Cl)cc1/C=N/c1nccs1 | inactive | – |
| S=c1[nH]nc(-c2ccco2)n1/N=C/c1ccc(Cl)c(Cl)c1 | – | 290% (active) |
| CC(=O)Nc1c2c(nn1-c1ccc(C)cc1)CS(=O)(=O)C2 | inactive | – |
| Cc1ccc(S(=O)(=O)Nc2cc(C(F)(F)F)ccc2N2CCOCC2)c(C)c1 | inactive | – |
| CNc1ccccc1C(=O)OC(C)C(=O)Nc1ccc(Cl)cn1 (stereo not given) | inactive | – |
